Compounds with a hit are over-represented: about 3.2% of the library has one in this group of screens.
S100A4 inh HTS: inhibitors of S100A4-myosin IIA peptide binding, primary screen, biochemical, fluorescence polarization, TAMRA-MyoIIA peptide | Protein S100-A4 (Homo sapiens), P26447 | inhibition, % at 10.7 µM | 0.14% of 360,000 active | AID 652163, 2013;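 active means mean inhibition of at least 70% across replicates, with every replicate also reaching that level; inconclusive means mean inhibition reaches 70% but some replicates fall short; inactive means mean inhibition below 70%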
Target sequence (P26447 whole entry, looked up): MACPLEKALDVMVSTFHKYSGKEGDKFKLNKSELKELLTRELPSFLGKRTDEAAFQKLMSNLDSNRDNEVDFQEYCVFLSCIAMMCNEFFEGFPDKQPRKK
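assay system = human S100A4 monomer with TAMRA-labelled myosin IIA peptide | also added = labelled myosin peptide probe, 5 nM | incubation = 5 min between mix addition and reading | control set = DMSO and TFP controls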
PfHsp90 yeast 2: growth inhibition of PfHsp90-expressing yeast, primary screen, antimalarial PfHsp90 inhibitor project, S. cerevisiae, BacTiter-Glo luminescence, single point, set 2; BacTiter-Glo ATP, 48 h; yeast lacking PDR1 and PDR3 efflux regulators; 0.32% of 310,000 active; inhibition, % at 9.4 µM;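 active means every replicate shows inhibition above about 80%, whatever the replicate mean, limit read from the data; inconclusive means mean inhibition reaches the set limit but some replicate falls short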
Cneo AK release: Cryptococcus neoformans cell lysis inducers, primary screen, AK release luminescence, single concentration. C. neoformans lysis, adenylate kinase release luminescence, 4 h; normalised: neutral wells 0, clomiphene wells 100. lysis activity, % at 15 µM. 0.2% of 360,000 active;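 active means mean lysis activity across replicates of at least 80%, whatever share of replicates individually reach that level; inactive means mean lysis activity below 80%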
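Material – log-phase Cryptococcus neoformans yeast cells · Input – 5 × 10^6 yeast cells/mL · Medium – fresh YPD growth medium · Doses – single compound concentration per well · Timing – static 4 h at 37 °C with compound, 1 h detection · Detection – adenylate kinase release luminescence · Read-out – signal increase indicating cell lysis · Control set – Clomiphene as positive lysis control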
rRNA inh HTS: reduced GFP signal of wild-type E. coli, primary screen, bacterial rRNA inhibitor project, GFP/RFP fluorescence, OD600, single point. E. coli WT GFP vs humanized-ribosome RFP mutants, 24 h; hits give low values; DMSO median 0, no signal -100. 1.6% of 350,000 active. GFP signal change (wild-type ribosome), % (concentration not given with the values);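 active means significant combined selectivity score with lowered wild-type GFP, culture density cut under 30%, mutant RFP and density less affected; inactive means any of these conditions unmet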
DENV2 CPE: inhibitors of DENV2 cytopathic effect, primary screen, cell-based, plate reader, single concentration; 1.7% of 350,000 active; DENV2-infected cells, cytopathic effect rescue; CPE inhibition, % at 9.99 µM; AID 651640, 2012; in the data active means CPE inhibition above about 20%, passing the limit was not always enough; inconclusive means no clear call, values can overlap the other calls; tested in BHK-21 cells
MLL AF4-AF9 inh: inhibitors of AF4 peptide binding to AF9, primary screen, biochemical, AlphaScreen, biotin-AF4 peptide, FLAG-AF9, single point; Protein AF-9 (Homo sapiens), P42568; inhibition, % at 10 µM; 0.47% of 350,000 active;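 active means every replicate reaching a set inhibition limit, whatever the replicate mean, cut at about 25% in these data; inconclusive means mean inhibition reaches that limit but some replicates miss it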
Target sequence (P42568 whole entry, looked up): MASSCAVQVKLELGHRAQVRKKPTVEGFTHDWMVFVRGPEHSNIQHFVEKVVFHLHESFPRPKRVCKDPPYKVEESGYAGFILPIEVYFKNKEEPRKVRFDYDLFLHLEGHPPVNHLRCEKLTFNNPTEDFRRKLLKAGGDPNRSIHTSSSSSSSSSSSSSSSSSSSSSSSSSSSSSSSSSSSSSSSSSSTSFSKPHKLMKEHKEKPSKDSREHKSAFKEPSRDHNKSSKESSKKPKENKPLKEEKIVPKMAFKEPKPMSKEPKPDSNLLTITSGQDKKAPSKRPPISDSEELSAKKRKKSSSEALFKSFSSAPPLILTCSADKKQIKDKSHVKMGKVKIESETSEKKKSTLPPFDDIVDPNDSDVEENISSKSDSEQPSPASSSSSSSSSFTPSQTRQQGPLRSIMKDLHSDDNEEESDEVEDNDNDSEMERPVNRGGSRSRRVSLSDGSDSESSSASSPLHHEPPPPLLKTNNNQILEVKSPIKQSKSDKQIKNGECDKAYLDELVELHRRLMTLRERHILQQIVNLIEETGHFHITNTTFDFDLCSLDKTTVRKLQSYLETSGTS
Large screens that a line does not name were inactive; ! = not active in a repeat.

CCNC(=O)[C@H]1[C@H](CO)[C@H]2Cn3c(ccc(-c4cccc(OC)c4)c3=O)[C@H]2N1S(C)(=O)=O	DENV2 CPE 28 (no result: PfHsp90 yeast 2)
Cc1ccc(-c2ccc([C@@H]3[C@@H](CO)N4CCCCN(S(=O)(=O)c5ccccc5C)C[C@@H]34)cc2)cc1	none (no result: PfHsp90 yeast 2)
Cc1cc(C)c2c(=O)n(CC(=O)N3CCN(c4ccccc4)CC3)ccc2n1	none (no result: PfHsp90 yeast 2)
CC(=O)c1sc(NC(=O)C=C(C)C)nc1C	none (no result: S100A4 inh HTS, rRNA inh HTS, DENV2 CPE, MLL AF4-AF9 inh)
O=C(C[C@@H]1CC[C@@H]2[C@H](COC[C@@H](O)CN2Cc2nccs2)O1)NCc1ccc(F)cc1	none (no result: PfHsp90 yeast 2)
Cc1cccc(C)c1NC(=S)N(Cc1cccs1)C1CCCC1	none (no result: Cneo AK release)
C[C@@H](O)C#Cc1ccc([C@@H]2[C@H](CO)N3CCCCN(CC4CC4)C[C@@H]23)cc1	Cneo AK release 103 (no result: PfHsp90 yeast 2)
CNC[C@@H]1Oc2ncc(-c3cccc(F)c3)cc2C(=O)N([C@@H](C)CO)C[C@@H]1C	DENV2 CPE 25 (no result: PfHsp90 yeast 2)
COc1cccc(S(=O)(=O)N2CCC3(CC2)CN[C@@H](CO)c2c3c3ccc(OC)cc3n2C)c1	none (no result: PfHsp90 yeast 2, Cneo AK release)
CN1CCN(C(=O)C[C@H]2CC[C@H]3[C@@H](COC[C@H](O)CN3Cc3ccc4c(c3)OCO4)O2)CC1	DENV2 CPE 56 (no result: PfHsp90 yeast 2)
Cc1ccc(-c2cc(Cc3cccs3)c(=O)[nH]n2)cc1	none
CCCCCCNC(=O)O[C@H]1Cn2c(=O)ccc(=O)n2[C@@H]2CN(S(=O)(=O)c3ccc(C)cc3)C[C@]12O	rRNA inh HTS -26 (no result: PfHsp90 yeast 2)
O=c1c(/C=N/O)c(Nc2ccccc2)nc2ccccn12	rRNA inh HTS -20
O=C(COc1ccc(Cl)cc1Cl)OCC(=O)N1CCCc2ccccc21	none (no result: Cneo AK release)
CCn1c(COc2ccccc2)nnc1SCC(=O)c1cccc([N+](=O)[O-])c1	rRNA inh HTS -24
COc1cc(OC)nc(Oc2ccccc2C(=O)Oc2ccc(Cl)cc2)n1	none
C[C@H]1CN([C@@H](C)CO)C(=O)c2cc(NS(=O)(=O)c3ccccc3)ccc2O[C@H]1CN(C)Cc1ccccc1	none (no result: PfHsp90 yeast 2)
CN(CCc1ccccc1)C(=O)c1ccc(NC(=O)Cc2ccc(NC(=O)C3CCN(C(=O)C4CCC4)CC3)cc2)cc1	MLL AF4-AF9 inh 28
O=C(NC1CCC1)[C@@H]1[C@@H](CO)[C@@H]2Cn3c(ccc(C4=CCCC4)c3=O)[C@@H]2N1C(=O)C1CCC1	none (no result: PfHsp90 yeast 2, Cneo AK release)
CCN1CCN(C2=C(NS(=O)(=O)c3ccc(Br)cc3)C(=O)c3ccccc3C2=O)CC1	none
CCNC(=O)C[C@H]1CC[C@@H]2[C@H](COc3ccc(NC(=O)Nc4ccc(C)cc4)cc3C(=O)N2C)O1	none (no result: PfHsp90 yeast 2)
O=C(Nc1nc(-c2ccccn2)cs1)c1ccco1	none (no result: Cneo AK release)
COc1cccc(-n2c(SCC(=O)NCC3CCCO3)nc3c([nH]c4ccccc43)c2=O)c1 (configuration not stated)	rRNA inh HTS -24
COCCNC(=S)N1CCN(c2nc(-c3ccc(F)cc3)cs2)CC1	none
Cc1nc2c(OCCC3CCCCC3)cccn2c1N(C)C(=O)CCC1CCCC1	DENV2 CPE 41 (no result: PfHsp90 yeast 2)
O=C(COc1ccc(Cl)cc1Cl)NC(=S)N1CCCc2ccccc21	rRNA inh HTS -26 (no result: Cneo AK release)
CCCCC(NC(=O)Cc1c(C)c2cc3c(C)c(C)oc3c(C)c2oc1=O)C(=O)O (configuration not stated)	none
COc1cccc(C(=O)N[C@H](C(=O)N2CCC[C@H]2C(=O)NCCc2ccccc2Cl)C2CCCCC2)c1	DENV2 CPE 29 (no result: PfHsp90 yeast 2, Cneo AK release, MLL AF4-AF9 inh)
O=C(c1ccc(Cl)cc1)N1CCN(c2ccc(F)cc2)CC1	PfHsp90 yeast 2 102 (no result: S100A4 inh HTS, rRNA inh HTS, DENV2 CPE, MLL AF4-AF9 inh)
COC(=O)c1cc(OC)c(OC)cc1NC(=O)C(C)Sc1ccc(C)cc1 (configuration not stated)	rRNA inh HTS -26
C[C@H]1CN([C@@H](C)CO)S(=O)(=O)c2ccc(C#CC3CC3)cc2O[C@@H]1CN(C)Cc1ccncc1	DENV2 CPE 42 (no result: PfHsp90 yeast 2)
COc1ccc(NC(=O)Nc2ccc3c(c2)C(=O)N([C@@H](C)CO)C[C@@H](C)[C@H](CN(C)C(=O)Cc2ccccc2)OCCCC[C@@H](C)O3)cc1	none (no result: PfHsp90 yeast 2)
CC(=O)NC(c1ccc(C(C)C)cc1)c1ccc2cccnc2c1O (configuration not stated)	PfHsp90 yeast 2 107.9
Cc1onc(-c2c(F)cccc2Cl)c1C(=O)NNC(=O)C1CCN(Cc2ccccc2)CC1	none (no result: Cneo AK release)
CCC(=O)Nc1ccc2c(c1)C(=O)N(C)C[C@H](OC)[C@H](C)CN(C(=O)c1ccccn1)[C@H](C)CO2	MLL AF4-AF9 inh inconclusive (no result: PfHsp90 yeast 2)
CCOc1ccc(CC(=O)N/N=C(\C)c2cccnc2)cc1OCC	DENV2 CPE 78
C[C@@H]1CCCCO[C@@H](CN(C)C(=O)Nc2cccc3ccccc23)[C@H](C)CN([C@H](C)CO)C(=O)c2cc(NC(=O)CCC(F)(F)F)ccc2O1	DENV2 CPE 99 (no result: S100A4 inh HTS, PfHsp90 yeast 2, MLL AF4-AF9 inh)
O=C(Nc1ccc(F)cc1)N1[C@@H]2CNC[C@H]1C2c1ccc(/C=C/c2ccccc2)cc1 (some centres not stated)	none (no result: PfHsp90 yeast 2, Cneo AK release)
C#CCNC(=O)C1=C[C@H](c2ccc3c(c2)OCO3)C[C@H](OCCCCO)O1	DENV2 CPE 26 (no result: PfHsp90 yeast 2, Cneo AK release)
N#Cc1c(Cl)cccc1Oc1ccc(S(=O)(=O)Nc2ccccc2)cc1	rRNA inh HTS -28 (no result: MLL AF4-AF9 inh)
Cn1c(SCC(=O)CC(=O)Nc2ccccc2)nnc1-c1ccc(O)cc1	rRNA inh HTS -17.6
C[C@@H]1CN([C@@H](C)CO)C(=O)c2cc(-c3ccccc3)cnc2O[C@H]1CN(C)C	none (no result: PfHsp90 yeast 2)
C[C@@H]1CN([C@H](C)CO)C(=O)c2cc(NS(=O)(=O)c3cn(C)cn3)ccc2O[C@H]1CN(C)C(=O)Nc1cccc2ccccc12	Cneo AK release 100 (no result: PfHsp90 yeast 2)
O=C(O)CCNc1cc(N2CCN(C(=O)c3ccco3)CC2)c2noc3c2c1C(=O)c1ccccc1-3	MLL AF4-AF9 inh 55.7
COc1cccc(NC(=O)Nc2cccn(Cc3ccc(C)cc3)c2=O)c1	rRNA inh HTS -29 (no result: Cneo AK release)
Cc1noc(C)c1NC(=O)Nc1ccc2c(c1)C(=O)N([C@H](C)CO)C[C@@H](C)[C@@H](CN(C)Cc1ccc(Cl)c(Cl)c1)OCCCC[C@H](C)O2	none (no result: PfHsp90 yeast 2)
C[C@H]1CN([C@@H](C)CO)C(=O)c2cccc(NC(=O)NC3CCCCC3)c2O[C@@H]1CN(C)S(=O)(=O)c1cn(C)cn1	none (no result: PfHsp90 yeast 2)
